Kir21 block: Kir2.1 (mouse) channel inhibition; 310,000 compounds, 0.85% hits; HEK293-Kir2.1, FluxOR thallium flux fluorescence; active compounds read low; B-score at 10 µM;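 active means fluorescence ratio B-score at or below minus 3 SD of library scores, with starting-brightness B-score within 2 SD, cut at about -4.2 in these data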;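 further: channel flux triggered by added potassium and thallium sulfate stimulus; B-score of peak minus minimum fluorescence over baseline after thallium stimulus; more negative B-score means stronger Kir2.1 block with less thallium influx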
hERG protect: compounds protecting human hERG from proarrhythmic drug block | Q12809 | CHO-hERG, FluxOR thallium flux, dofetilide IC70 present | activation (rescue from dofetilide block), less the hit threshold, % at 10 µM | 310,000 compounds, 0.51% hits;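 active means activation above the mean of controls blocked by dofetilide plus 5 SD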;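 further: thallium influx through hERG after potassium depolarization seen as dye fluorescence rise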
KCNK3 inh: human KCNK3 channel inhibition, primary screen. CHO-KCNK3 thallium flux, FluxOR fluorescence; active compounds read low. AID 602410. 340,000 compounds, 0.84% hits. B-score at 10 µM;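 active means B-score under library mean minus 4 SD, starting fluorescence ratio at most library mean plus 5 SD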;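 further: more negative B-score means stronger inhibition of thallium flux through KCNK3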
Target sequence (O14649 whole entry, looked up): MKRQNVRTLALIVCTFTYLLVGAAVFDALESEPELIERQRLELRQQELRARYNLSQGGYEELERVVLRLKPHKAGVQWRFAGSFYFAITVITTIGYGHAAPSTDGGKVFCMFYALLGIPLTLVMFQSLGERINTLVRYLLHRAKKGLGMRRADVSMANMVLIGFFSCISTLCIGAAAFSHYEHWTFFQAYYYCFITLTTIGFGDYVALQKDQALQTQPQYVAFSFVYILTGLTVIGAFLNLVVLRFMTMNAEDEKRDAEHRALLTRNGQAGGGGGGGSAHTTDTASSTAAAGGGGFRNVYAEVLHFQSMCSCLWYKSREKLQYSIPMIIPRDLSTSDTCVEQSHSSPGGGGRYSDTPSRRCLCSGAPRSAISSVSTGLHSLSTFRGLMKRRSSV
KCNQ1 pot: human KCNQ1 channel potentiation or activation. P51787. CHO-K1 KCNQ1, thallium flux FluxOR fluorescence; active compounds read high. B-score at 10 µM. 310,000 compounds, 0.35% hits. AID 2648;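 active means fluorescence ratio B-score, a plate-corrected score, at least three library SD, with initial intensity B-score within 5 SD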
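assay system = KCNQ1-transfected CHO-K1 cells | medium = assay buffer with matched DMSO | probe or stimulus = depolarizing K+/Tl+ stimulus, K2SO4 and Tl2SO4 each 12.5 mM in 5x stock | dosing = single dose | incubation = dye 90 min, compound 20 min, room temperature | detection = kinetic FluxOR fluorescence, 10 s baseline plus 110 s post-stimulus | evaluation = ratio B score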
KCNQ1 block: inhibitors of human KCNQ1 potassium channel | 310,000 compounds, 1.3% hits | P51787 | B-score at 10 µM | CHO-K1 KCNQ1, FluxOR thallium flux fluorescence; active compounds read high;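 active means compounds whose thallium flux B-score, printed positive for inhibition, exceeds three library SD while starting fluorescence stays within three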;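 further: channel opened by potassium depolarization with thallium stimulus after 20 min compound exposure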
KCNK9 block: inhibitors of human KCNK9 two-pore domain potassium channel; B-score at 10 µM; 310,000 compounds, 1.2% hits; Q9NPC2; HEK293 KCNK9, FluxOR thallium flux fluorescence; active compounds read low;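 active means ratio B-score over 3 SD below the library mean, with starting fluorescence within 5 SD of its mean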;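 further: negative B-score means less thallium flux so channel inhibition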
Of the large screens only hits and unclear results are named; the others gave an inactive call. A selection: hits, their analogues and other compounds. The true share with any hit is near 3.8%.

CCn1c(SC(C)C(=O)O)nc2sc3c(c2c1=O)CCC3 (stereo not drawn)	hERG protect 15, KCNQ1 pot 14
O=C(NCCSCc1c(F)cccc1Cl)Nc1ccccc1	none
C=CCN(C(=O)c1csnn1)C(C(=O)NCc1ccc(F)cc1)c1cccs1 (stereo not drawn)	none
Cc1cccc(NC(=O)CSCC(=O)Nc2cc(Cl)ccc2N2CCN(C)CC2)c1	Kir21 block -4.6
CSC(=S)N/N=C(\C)c1ccccc1	hERG protect 20, KCNQ1 pot 45
OC(CNCCc1ccc(C(F)(F)F)cc1)COC(c1ccccc1)c1ccccc1 (stereo not drawn)	Kir21 block -7.9
CCOC(=O)/C(C#N)=C/c1ccc(OC)c(OC)c1	none
Cc1ccc(S(=O)(=O)c2n[nH]n3c2nc(=O)c2ccccc23)cc1	hERG protect 8.6
Cn1c(COc2ccccc2O)[n+](C)c2ccccc21	none
O=C(Nc1cccc(Cl)c1)c1cc(N=Nc2ccc([N+](=O)[O-])cc2Cl)ccc1O	KCNQ1 block 7
COC1(OC)N=C(N)C2(C#N)C(c3ccc(F)cc3)C12C#N (stereo not drawn)	none
CC(C)c1nc2sc3c(=O)[nH]c(=S)[nH]c3c2c2c1CCC2	KCNQ1 pot 21 (no result: KCNK3 inh)
Cc1ccc(NC(=O)CN2C(=O)S/C(=C/c3ccc(-c4cccc(C(=O)O)c4)o3)C2=O)cc1	none (no result: Kir21 block, hERG protect, KCNQ1 pot, KCNQ1 block, KCNK9 block)
Cc1ccc2nc(SC(C)C(=O)Nc3cccc([N+](=O)[O-])c3)[nH]c2c1 (stereo not drawn)	none
CCOC(=O)c1nc(N2CCN(C(=O)OCC)CC2)c2c3c(sc2n1)CCCC3	none
COc1ccccc1C(C)NCC(=O)Nc1c(F)cccc1F (stereo not drawn)	none
CCn1c(CCNC(=O)c2ccc(OC)cc2)nnc1SCc1ccc(Cl)c(Cl)c1	Kir21 block -6.45
COc1ccc(OC)c(S(=O)(=O)Nc2cc3c4c(c2)C(C)C(=O)N4CCC3)c1 (stereo not drawn)	none
Cc1cc(N/N=C/c2ccccc2)nc(NCc2ccccc2)n1	none
Cc1ccc(C(=O)OCC(=O)N(Cc2ccccc2)C(C)C)cc1C	none (no result: Kir21 block, hERG protect, KCNQ1 pot, KCNQ1 block, KCNK9 block)
O=C(CCCn1nnnc1CN1CCOCC1)N1CCN(c2ccccc2F)CC1	KCNQ1 pot 8
COc1ccc(NC(=O)CN2C(=O)NC3(CCCCC3C)C2=O)cc1OC (stereo not drawn)	none (no result: Kir21 block, hERG protect, KCNQ1 pot, KCNQ1 block, KCNK9 block)
CCOC(=O)/C(C#N)=C/c1ccc(SC)cc1	hERG protect 42.5
CCN(CC)CCNCC(O)(c1ccc(Cl)cc1)c1ccc(Cl)cc1	Kir21 block -5.56
COc1cc(/C=N/NC(=O)CCC(=O)NC2CCCCC2)ccc1C	none
CC(NC(=O)COC(=O)c1cccs1)c1ccccc1 (stereo not drawn)	none
COc1ccc(Nc2nc(N)c3ccccc3n2)c(OC)c1	Kir21 block -5.11
COc1ccccc1/C=C/C=C1\Oc2c(ccc(O)c2CN2CCN(CCO)CC2)C1=O	KCNQ1 block 6, KCNK9 block -6.8
Cc1ccc(C(C[N+](=O)[O-])c2c(C)[nH]n(-c3ccccc3)c2=O)cc1 (stereo not drawn)	Kir21 block -12
CCc1ccc(N2C(=O)C(Cl)=C(N3CCOCC3)C2=O)cc1	none
Cc1ccc(NC(=O)CN(C)S(=O)(=O)c2ccc3c(c2)n(C)c(=O)c(=O)n3C)cc1	none
Nc1nc2c(s1)CCCCCCCCCC2	Kir21 block -7.4
O=C(COC(=O)/C=C/c1ccc(F)cc1)NCc1ccco1	hERG protect 39
COc1ccc(C[C@H]2CN3C(=NC[C@@H]3Cc3ccccc3)N2C[C@H](C)NC(=O)CCC2CCCCC2)cc1	Kir21 block -7.3 (no result: KCNK3 inh)
CC(=O)Cn1nnc2sc3c(c2c1=O)CCC(C(C)(C)C)C3 (stereo not drawn)	none
c1ccc(-c2ccccc2OCCCCN2CCCCCC2)cc1	Kir21 block -6.59
COC(=O)c1cc(NC(=O)C2(S(=O)(=O)c3ccc(Cl)cc3)CC2)cc(C(=O)OC)c1	none
